# TCR CD3 inh = inhibitors of human TCR-CD3 interaction, primary screen, biochemical, fluorescence, TAMRA-labeled TCR probe. inhibition, % at 9.4 µM. T-cell receptor (TCR). hit rate 0.37% among 360,000. AID 651800, 2012; in the data active = inhibition above about 19%;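 note: recombinant mutant TCR 2C K166C tagged with TAMRA read by polarization; 0% = receptor in buffer alone and 100% = receptor with positive control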
# HTRA1 inh = HTRA1 serine protease inhibitors, primary screen, biochemical, fluorescence polarization, HTS. recombinant HTRA1, FP-rhodamine activity-based probe. inhibition, % at 5.96 µM. hit rate 0.5% among 340,000. AID 504803, 2011; in the data active = inhibition above about 36%;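 note: 0% = enzyme with DMSO and 100% = wells lacking enzyme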
# DDE Tn6 FP inh = inhibitors of Tn6 peptide binding to fibrin DD(E), primary screen, biochemical, fluorescence polarization, human fibrin, Tn6 probe; hit rate 0.21% among 370,000; Fibrin DD(E) TRITC-Tn6 fluorescence polarization displacement; inhibition, % at 8.3 µM; Fibrinogen beta chain (Homo sapiens), P02675; AID 720509, 2013;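 active = inhibition above a per-campaign cutoff: mean of compounds within control limits plus 3 SD, cut at about 15% in these data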;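 note: 0% = median of all compound wells on the plate and 100% = blocking peptide control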
# SIAE primary = human SIAE inhibitors, primary screen, biochemical, fluorescence polarization, FP-Rh probe, 1536-well HTS. SIAE FP-Rh probe binding. AID 1053197, 2014. hit rate 0.69% among 370,000. inhibition, % at 9.66 µM;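 active = inhibition above a cutoff: mean of compounds within the control limits plus 3 SD of those, cut at about 17% in these data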;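 note: 0% = plate median of compound wells and 100% = probe without SIAE protein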
# ABHD4 inh = ABHD4 inhibitors, primary screen, biochemical, fluorescence polarization, mouse; purified mABHD4, FP-Rh probe fluorescence polarization; hit rate 0.54% among 370,000; inhibition, % at 8.92 µM; (Lyso)-N-acylphosphatidylethanolamine lipase (Mus musculus), Q8VD66;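 active = inhibition exceeding the mean over every tested compound plus 3 SD, cut at about 30% in these data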;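 note: 0% = plate median of compound wells and 100% = S159A mutant with DMSO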
# Target sequence (Q8VD66 whole entry, looked up): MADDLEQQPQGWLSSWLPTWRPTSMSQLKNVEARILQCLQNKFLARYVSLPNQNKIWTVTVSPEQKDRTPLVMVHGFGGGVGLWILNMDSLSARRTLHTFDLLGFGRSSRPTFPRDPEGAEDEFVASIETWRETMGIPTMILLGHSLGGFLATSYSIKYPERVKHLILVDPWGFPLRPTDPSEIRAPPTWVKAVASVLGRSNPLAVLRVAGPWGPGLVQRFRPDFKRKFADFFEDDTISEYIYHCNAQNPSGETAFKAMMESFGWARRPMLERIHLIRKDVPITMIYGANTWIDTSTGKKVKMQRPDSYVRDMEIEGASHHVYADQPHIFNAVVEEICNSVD
#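 Test system: mouse ABHD4 enzyme, wild type. Reagent: FP-Rh fluorescent activity-based probe, added after compound pre-incubation. Timing: pre-incubation 45 min, probe exposure 60 min, at 25 °C. Technique: FP readout, ex 525 nm / em 598 nm. Benchmarks: high control S159A mutant with DMSO, low control median of compound wells.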
# DDE Tn7 FP inh = inhibitors of Tn7 peptide binding to fibrin DD(E), primary screen, biochemical, fluorescence polarization, human fibrin, Tn7 probe. Fibrinogen beta chain (Homo sapiens), P02675. FP displacement of FITC-Tn7 peptide from fibrin DD(E); 0% = median of compound wells per plate. inhibition, % at 8.3 µM. hit rate 0.13% among 370,000;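 active = inhibition above the mean of compounds falling within the control limits plus 3 SD of them, cut at about 14% in these data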;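 note: 0% = plate median of compound wells and 100% = 10 µM Aha-Tn7 peptide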
#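 System: human fibrin DD(E); quantity: Fibrin-DD(E) at 2 µM final; also added: fluorescent Tn7 probe at 0.1 µM; compound dosing: single nominal test concentration of 8.3 µM per compound; schedule: 10 min preincubation, 3 h with tracer, room temperature; detection: fluorescence polarization of the labelled Tn7 tracer; repeats: one replicate per compound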
# SIAE inh conf = human SIAE inhibitors, retest, confirmation, biochemical, fluorescence polarization, FP-Rh probe, triplicate; shares compounds with SIAE primary; hit rate 13% among 2,300; SIAE FP-Rh activity-based probe; inhibition, % at 9.66 µM;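 active = mean inhibition of the replicates above the hit cutoff set in the primary screen, cut at about 17% in these data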;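 note: 0% = SIAE with DMSO and probe and 100% = probe without SIAE; inhibitors lower polarization as more probe stays unbound to SIAE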
# Numbers without * were called inactive; . = not tested or not shown. Sampled rows, rich in hits. Any-hit rate of the full collection: about 1.8%.
SMILES,TCR CD3 inh,HTRA1 inh,DDE Tn6 FP inh,SIAE primary,ABHD4 inh,DDE Tn7 FP inh,SIAE inh conf
CC[C@H](C)/C=C(C)/C=C/C1=CC2=C(Cl)C(=O)[C@@](C)(OC(C)=O)C(=O)C2=CO1,.,78*,.,.,.,.,.
COc1ccc(C(O)P(=O)(Oc2ccccc2)Oc2ccccc2)cc1 (centres undefined),2,-5,-1,-8,25,-5,.
O=c1[nH]c2ccccc2n1C1CCN(C(c2cc3ccccc3o2)c2nnnn2-c2ccc3c(c2)OCCO3)CC1 (centres undefined),3,.,-6,-8,0,15*,.
CN(C)Cc1c[nH]c2cc([N+](=O)[O-])ccc12,6,-3,11,-4,4,-5,.
CCCCCSc1cc(OC)c(CCN)cc1OC,6,6,3,19*,11,3,2
C[C@H]1[C@@H](OS(=O)(=O)O)C[C@@H]2C[C@H]([C@@H](O)c3cc(=O)[nH]c(=O)[nH]3)NC3=NC[C@H]1N32,.,5,.,.,.,.,.
CCOC(=O)CC[C@@H]1CC[C@]2(CCCN(Cc3cccnc3)C2)O1,.,.,-4,4,2,-3,.
Clc1cccc(CN2CCCCC2c2cccnc2)c1 (centres undefined),3,-3,3,-1,0,-1,.
Cc1cc(OCC(=O)O)c2c3c(c(=O)oc2c1)CCCC3,6,4,3,3,-2,5,.
CCOC(=O)C1(c2ccccc2)CCN(CCC(=O)Nc2cccc(Br)c2)CC1,2,-21,-9,0,3,-3,.
CCCC/C(C)=C/[C@@H](NP(=O)(c1ccccc1)c1ccccc1)c1ccccc1,-6,-90,5,2,-28,14*,.
CCOP(=O)(OCC)C(NC(=O)c1ccccc1C)C(Cl)(Cl)Cl (centres undefined),-1,6,-5,19*,-4,1,2
CC(C)C[C@H]1C(=O)N2CCC[C@H]2[C@]2(O)O[C@](NC(=O)[C@@H]3C=C4c5cccc6[nH]cc(c56)C[C@H]4N(C)C3)(C(C)C)C(=O)N12,.,42*,.,.,.,.,.
CCCCn1c(O)c(/C=N/N2CCOCC2)c(=O)[nH]c1=S,4,-3,3,19*,-1,6,2
Cc1cc(OCC(=O)N2CCC(C(N)=O)CC2)c2c3c(c(=O)oc2c1)CCCC3,-2,-2,-4,18*,-1,-4,6
